From ChEMBL document CHEMBL1143591, “Synthesis and biological evaluation of 11-substituted 6-aminobenzo[c]phenanthridine derivatives, a new class of antitumor agents” (2005)

Key:
Type in all cases: functional
Details in all cases: Homo sapiens
[1] = tested on: HL-60; experiment: Concentration required to inhibit 50% cell growth of HL-60 Leukemia cell line
How it was run: (§1)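 Tested in the NCI in vitro Human Tumor Cell Line Screen. The GI50 is the concentration that causes 50% inhibition of net cell growth and is reported as the log of the molar concentration. If that level is not reached or is exceeded, the value is given as greater or less than the highest or lowest drug concentration.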

[2] = tested on: K562; experiment: Concentration required to inhibit 50% cell growth of K-562 Leukemia cell line; how it was run: as §1
[3] = tested on: MOLT-4; experiment: Concentration required to inhibit 50% cell growth of MOLT-4 Leukemia cell line; how it was run: as §1
[4] = tested on: CCRF-CEM; experiment: Concentration required to inhibit 50% cell growth of CCRF-CEM Leukemia cell line; how it was run: as §1
[5] = tested on: RPMI-8226; experiment: Concentration required to inhibit 50% cell growth of RPMI-8226 Leukemia cell line; how it was run: as §1

Structure (SMILES)	GI50 [1] [µM]	GI50 [2] [µM]	GI50 [3] [µM]	GI50 [4] [µM]	GI50 [5] [µM]
COc1ccc([C@H]2Cc3ccccc3-c3nc(N)c4ccccc4c32)cc1O	8.13	1.62	14.5	13.8	5.01
Nc1nc2c3ccccc3cc(-c3ccco3)c2c2ccccc12	0.437	4.07	1.2	9.77	4.57
COc1ccc([C@H]2Cc3ccccc3-c3nc(N)c4ccccc4c32)c(OC)c1OC	6.76	4.27	3.47	20.9	4.27
COc1cc([C@H]2Cc3ccccc3-c3nc(N)c4ccccc4c32)cc(OC)c1O	0.288	0.282	0.631	0.871	0.427
COc1cc([C@H]2Cc3ccccc3-c3nc(N)c4ccccc4c32)cc(OC)c1OC	1.7	0.813	2.63	2.63	1.82
COc1cc(-c2cc3ccccc3c3nc(N)c4ccccc4c23)cc(OC)c1OC	0.0631	0.0794	0.372	0.288	0.24
Nc1nc2c3ccccc3cc(-c3ccc4c(c3)OCO4)c2c2ccccc12	4.47	0.794	3.31	4.07	2.82
COc1ccc([C@H]2Cc3ccccc3-c3nc(N)c4ccccc4c32)cc1OC	7.08	2.82	2.95	1.12	2.4
COc1ccc(OC)c([C@H]2Cc3ccccc3-c3nc(N)c4ccccc4c32)c1	13.8	7.59	15.5	17.8	4.68
COc1ccc(-c2cc3ccccc3c3nc(N)c4ccccc4c23)c(OC)c1	0.309	0.219	0.933	0.309	0.363
Nc1nc2c(c3ccccc13)[C@@H](c1ccc3c(c1)OCO3)Cc1ccccc1-2	5.5	3.09	4.79	3.55	3.31
COc1ccc(-c2cc3ccccc3c3nc(N)c4ccccc4c23)c(OC)c1OC	0.38	0.339	0.437	0.372	0.288
Nc1nc2c(c3ccccc13)[C@@H](c1ccco1)Cc1ccccc1-2	4.17	3.09	3.72	3.31	2.82
COc1ccc(-c2cc3ccccc3c3nc(N)c4ccccc4c23)cc1OC	0.0617	0.0457	0.234	0.17	0.126
